Laboratory results taken from publication PMC6644768 (ACS Omega, 2018).
Each block holds one compound with its values, some of them ahead of it.

Tests used:
Type in all cases: cell-based
HeLa cells [1] = experiment: Mitotic index by Hoechst 33258 staining; settings: 20 nM; control 3 ± 0.6
Summary of the method: (§1)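 HeLa cells exposed to 75 and 200 nM test compound or 20 nM reference agent for 12 h. Cells immunostained for phospho-histone H3 (Ser10), with DNA counterstained by Hoechst 33258. Mitotic index scored either from DNA morphology or as phospho-H3-positive cells. Experiment performed three times; error given as standard deviation.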

MCF 10A cells = experiment: IC50 determination, sulforhodamine B assay, MCF 10A; settings: one cell cycle
Summary of the method: (§2)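 Sulforhodamine B proliferation assay as run for A549, but with cells exposed to test compound for one cell cycle. Read-out: TCA fixation, dye binding, Tris solubilization, absorbance at 520 nm. IC50 fitted by nonlinear regression; each cell line determined three times independently. Culture media: HeLa and MCF-7 in Eagle's MEM; L929 and B16F10 in DMEM; MCF 10A in DMEM/F12K with 10% FBS, EGF, hydrocortisone and insulin.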

A549 cells [2] = experiment: Scratch wound healing assay; settings: 100 nM
HeLa cells [3] = experiment: PI staining of dead cells; settings: 20 nM, 24 h; control 6%
Summary of the method: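 HeLa cells on coverslips (2.5 × 10^4 cells/well, 24 h) given vehicle (0.1% DMSO), 75 or 200 nM test compound, or 20 nM reference agent for 24 h. Plates centrifuged at 2500 rpm for 15 min and washed in PBS. Cells stained with propidium iodide for 15 min at room temperature in the dark and imaged. PI-positive cells counted as a percentage. Two independent sets.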

A549 cells [4] = experiment: IC50 determination, sulforhodamine B assay, A549; settings: A549 cell line, 24 h
Summary of the method: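 A549 cells (F-12K medium, 10% FBS) plated at 10 000 cells/well and grown 24 h, then exposed to a range of test compound concentrations for 24 h. Sulforhodamine B read-out: fixation in 50% TCA for 1 h at 4 °C, then 0.4% dye in 1% acetic acid for 1 h, 1% acetic acid washes, and solubilization in 10 mM Tris pH 10.0. Absorbance read at 520 nm. IC50 from nonlinear regression, three independent determinations.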

MCF-7 cells = experiment: IC50 determination, sulforhodamine B assay, MCF-7; settings: MCF-7, one cell cycle
Summary of the method: as §2

ROS in HeLa cells = experiment: Intracellular ROS by DCFDA dye; settings: 6 h, control 2.4 ± 0.1
HeLa cells [5] = experiment: Mitotic index by phospho-histone H3 staining; settings: 20 nM; control 3 ± 0.2
Summary of the method: as §1

tubulin in HeLa cells = experiment: Soluble and polymeric tubulin in cells by western blot; settings: 25 nM, control 2.1 ± 0.4

IC50 (MCF 10A cells): 144 ± 31 nM
IC50 (A549 cells [4]): 112 ± 7 nM
IC50 (MCF-7 cells): 18 ± 3 nM
SMILES: COc1ccc(/C=C\c2cc(OC)c(OC)c(OC)c2)cc1O [CA-4, combretastatin A-4]
mitotic index, Hoechst staining (HeLa cells [1]): 40 ± 1.2
inhibition of migration of A549 cells (A549 cells [2]; 10 h): 77 ± 5%
rate of migration (A549 cells [2]; vehicle 3 ± 0.7): 0.4 ± 0.2 μm/h
PI-stained positive cells (HeLa cells [3]): 87%
fluorescence intensity of DCFDA per cell (ROS in HeLa cells; 20 nM): 3.6 ± 0.4
mitotic index, phospho-histone staining (percentage of mitotic cells) (HeLa cells [5]): 38 ± 0.3%

SMILES: OO [Compound H2O2, H2O2]
fluorescence intensity of DCFDA per cell (ROS in HeLa cells; 100 μM): 4.5 ± 0.2

SMILES: CC[C@]1(O)C[C@@H]2CN(CCc3c([nH]c4ccccc34)[C@@](C(=O)OC)(c3cc4c(cc3OC)N(C)[C@H]3[C@@](O)(C(=O)OC)[C@H](OC(C)=O)[C@]5(CC)C=CCN6CC[C@]43[C@@H]65)C2)C1 [vinblastine]
ratio of polymeric to soluble tubulin (tubulin in HeLa cells): 1.4 ± 0.9
